Assay [1] addresses PBS RNA. Put plainly: Binding affinity to HIV1 (+)PBS/(-)PBS RNA sequence assessed as inhibition of recombinant full-length HIV-1 nucleocapsid protein-mediated (+)/(-)PBS RNA annealing preincubated with (+)/(-)PBS RNA for 15 mins followed by NC addition and measured after 10 mins by RAMPA assay. It is filed as nucleic-acid assay, Human immunodeficiency virus 1. Summed up: (§1)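 Each folded PBS RNA strand (1 μM) was preincubated with compound for 15 min at room temperature. The two strands were then mixed with annealer: NC at 3 μM for line 4, Tat(48–57) […]. Annealing ran 10 min at room temperature and products were resolved by gel. The annealer-induced duplex band was quantified to derive IC50, reported as mean ± SEM of triplicate experiments.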

The target of assay [2] is PBS RNA. Put plainly: Binding affinity to HIV1 (+)/(-) PBS RNA sequence assessed as inhibition of HIV-1 Tat (48 to 57 residues) mediated (+)/(-)PBS RNA annealing preincubated with (+)/(-)PBS RNA for 15 mins followed by peptide addition and measured after 10 mins by RAMPA assay. It counts as nucleic-acid assay, Human immunodeficiency virus 1. In outline: as §1
In assay [3] the test system is PBS RNA. Put plainly: Binding affinity to HIV1 (+)PBS RNA assessed as compound-RNA complex formation at stoichiometry ratio of 1:1 incubated for 30 mins measured under non-denaturing conditions by ESI-MS analysis. It counts as nucleic-acid assay. Particulars: Human immunodeficiency virus 1. In outline: (§2)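 In ESI-MS spectra of compound–RNA mixtures, peaks for free RNA and complexed species were quantified. The percentage of bound substrate in each spectrum gave the relative binding affinity for each RNA construct.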

The test system of assay [4] is PBS RNA. The assay can be described thus: Binding affinity to HIV1 (-)PBS RNA assessed as compound-RNA complex formation at stoichiometry ratio of 1:1 incubated for 30 mins measured under non-denaturing conditions by ESI-MS analysis. Particulars: Human immunodeficiency virus 1. It is filed as nucleic-acid assay. Summed up: as §2
Assay [5] concerns PBS RNA. The assay can be described thus: Binding affinity to HIV1 (+)PBS RNA assessed as compound-RNA complex formation at stoichiometry ratio of 2:1 incubated for 30 mins measured under non-denaturing conditions by ESI-MS analysis. It is filed as nucleic-acid assay. Particulars: Human immunodeficiency virus 1. In outline: (§3)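 ESI-MS binding: compound–RNA mixtures analysed for free and compound-bound RNA species, including 2:1 complexes. Species peak intensities were quantified to give the free versus bound partitioning, and the percentage of bound substrate in each spectrum was used to derive relative binding affinity for each RNA construct.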

For assay [6], the system named is PBS RNA. Put plainly: Binding affinity to HIV1 (-)PBS RNA assessed as compound-RNA complex formation at stoichiometry ratio of 2:1 incubated for 30 mins measured under non-denaturing conditions by ESI-MS analysis. It is filed as nucleic-acid assay. Particulars: Human immunodeficiency virus 1. In outline:
as §3

The test system of assay [7] is PBS RNA. The assay can be described thus: Binding affinity to HIV1 (+)PBS RNA at apical loop assessed as compound-RNA complex formation at stoichiometry ratio of 1:1 by MS/MS spectrum analysis. It counts as nucleic-acid assay. Particulars: Human immunodeficiency virus 1.

Calls of active or inactive are those of the source. No cut-off for these calls is given here. Where only a bound is given, the exact number is not on record here.

Turning to `C[C@H](NC(=O)C(N)CCN)C(=O)Nc1ccc2c(c1)C(=O)c1ccc(NC(=O)[C@H](C)NC(=O)C(N)CCN)cc1C2=O` (stereo partly specified), the IC50 (in general, the concentration that inhibits the measured activity by half) at PBS RNA [1] is 88 µM; on PBS RNA [2], more than 100 µM. Moreover, the result with PBS RNA [3] and in the assay on PBS RNA [4] was Active.
On to `NCCCCC(N)C(=O)NCCC(=O)Nc1ccc2c(c1)C(=O)c1ccc(NC(=O)CCNC(=O)C(N)CCCCN)cc1C2=O` (stereo unspecified), for which the IC50 on PBS RNA [1] was 85 µM; at PBS RNA [2] it was more than 100 µM.
On to `C[C@H](NC(=O)C(N)CN)C(=O)Nc1ccc2c(c1)C(=O)c1ccc(NC(=O)[C@H](C)NC(=O)C(N)CN)cc1C2=O` (stereo partly specified), for which the IC50 at PBS RNA [1] was found to be 54 µM; on PBS RNA [2], 45 µM. Moreover, the outcome with PBS RNA [3] and with PBS RNA [4] was Active.
For the molecule `NCCCC(N)C(=O)NCC(=O)Nc1ccc2c(c1)C(=O)c1ccc(NC(=O)CNC(=O)C(N)CCCN)cc1C2=O` (stereo unspecified), the concentration for half-maximal inhibition (IC50) on PBS RNA [1] worked out at 30 µM; at PBS RNA [2], 34 µM. The result in the assay on PBS RNA [3] and with PBS RNA [4] was Active.
`C[C@H](NC(=O)C(N)CCCN)C(=O)Nc1ccc2c(c1)C(=O)c1ccc(NC(=O)[C@H](C)NC(=O)C(N)CCCN)cc1C2=O` (stereo partly specified): the IC50 on PBS RNA [1] stood at 21 µM; at PBS RNA [2], 16 µM. Also, the result in the assay with PBS RNA [3] and in the assay with PBS RNA [4] was Active.
Take `C[C@H](NC(=O)C(N)CCCCN)C(=O)Nc1ccc2c(c1)C(=O)c1ccc(NC(=O)[C@H](C)NC(=O)C(N)CCCCN)cc1C2=O` (stereo partly specified): the IC50 on PBS RNA [1] was found to be 12 µM; at PBS RNA [2] it was 15 µM. The result in the assay on PBS RNA [5], with PBS RNA [6] and with PBS RNA [7] was Active.
For the molecule `C[C@@H](NC1CCNCC1)C(=O)Nc1ccc2c(c1)C(=O)c1ccc(NC(=O)[C@@H](C)NC3CCNCC3)cc1C2=O`, the IC50 at PBS RNA [1] and on PBS RNA [2] was more than 200 µM throughout. In addition, the result in the assay on PBS RNA [3] and in the assay on PBS RNA [4] was Active.
Turning to `NCCCC(N)C(=O)NCCC(=O)Nc1ccc2c(c1)C(=O)c1ccc(NC(=O)CCNC(=O)C(N)CCCN)cc1C2=O` (stereo unspecified), the IC50 on PBS RNA [1] and on PBS RNA [2] was 20 µM throughout. Moreover, the result in the assay with PBS RNA [5] and in the assay with PBS RNA [6] was Active.
On to `NCCC(N)C(=O)NCCC(=O)Nc1ccc2c(c1)C(=O)c1ccc(NC(=O)CCNC(=O)C(N)CCN)cc1C2=O` (stereo unspecified), for which the IC50 was 30 µM on PBS RNA [1] and 24 µM at PBS RNA [2]. The result in the assay with PBS RNA [3] and with PBS RNA [4] was Active.
`C[C@@H](NC(=O)C(N)CCCCN)C(=O)Nc1ccc2c(c1)C(=O)c1ccc(NC(=O)[C@@H](C)NC(=O)C(N)CCCCN)cc1C2=O` (stereo partly specified): the IC50 at PBS RNA [1] stood at 54 µM; at PBS RNA [2], 48 µM. Also, the outcome in the assay with PBS RNA [3] and in the assay on PBS RNA [4] was Active.
On to `C[C@H](NC1(N)CCNCC1)C(=O)Nc1ccc2c(c1)C(=O)c1ccc(NC(=O)[C@H](C)NC3(N)CCNCC3)cc1C2=O`, for which the IC50 at PBS RNA [1] and on PBS RNA [2] was more than 200 µM throughout. In addition, the result with PBS RNA [3] and in the assay with PBS RNA [4] was Active.
With `C[C@@H](NC(=O)C(N)CCCN)C(=O)Nc1ccc2c(c1)C(=O)c1ccc(NC(=O)[C@@H](C)NC(=O)C(N)CCCN)cc1C2=O` (stereo partly specified), the IC50 on PBS RNA [1] turned out to be 55 µM; on PBS RNA [2] it was 54 µM. Also, the result in the assay on PBS RNA [3] and in the assay on PBS RNA [4] was Active.
As for `NCCCCC(N)C(=O)NCC(=O)Nc1ccc2c(c1)C(=O)c1ccc(NC(=O)CNC(=O)C(N)CCCCN)cc1C2=O` (stereo unspecified), the values for the half-maximal inhibitory concentration (IC50) on PBS RNA [1] and at PBS RNA [2] were 23 µM and 18 µM, respectively. For the same molecule, the result in the assay on PBS RNA [5] and with PBS RNA [6] was Active.

These data come from ChEMBL document CHEMBL4613313, “Multiple in Vitro Inhibition of HIV-1 Proteins by 2,6-Dipeptidyl-anthraquinone Conjugates Targeting the PBS RNA” (ACS Med Chem Lett, 2020).
